The text below walks through data of ChEMBL document CHEMBL4732211, “Multifunctional agents based on benzoxazolone as promising therapeutic drugs for diabetic nephropathy” (Eur J Med Chem, 2021).

The target in experiment [1] is Aldo-keto reductase family 1 member B1 (Rattus norvegicus) (UniProt P07943). Nature of the experiment: Potency index, ratio of IC50 of epalrestat to IC50 of compound for inhibition of Wistar rat lens ALR2 using D,L-glyceraldehyde and NADPH as substrate preincubated for 10 mins followed by substrate addition and measured for 4 mins by spectrophotometric analysis. It is filed as tissue-based. Conditions: time 14.0 min. In outline: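 Aldose reductases (ALR2, ALR1) prepared from Wistar rats (200-250 g). NADPH loss followed at 340 nm for 4 min after substrate start, following 10 min preincubation. ALR2: pH 6.2 phosphate, 30 °C, NADPH 0.10 mM, D,L-glyceraldehyde 10 mM. ALR1: pH 7.2, 37 °C, NADPH 0.12 mM, D-glucuronate 20 mM. 0.5% DMSO; non-enzymatic rate subtracted. IC50 from log dose-response with ≥3 concentrations (20-80% inhibition), triplicate.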

Experiment [2] is described as follows: Antioxidant activity assessed as DPPH radical scavenging activity at 10 uM after 30 mins by spectrophotometric analysis. Format: functional. In short, it runs like this: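 DPPH in methanol (1 mL, 0.025 mg/mL) plus methanol 1.9 mL and compound in methanol, final 100, 50 and 10 µM; absorbance at 517 nm. Scavenging % = 1 − (A_sample − A_blank)/A_control, where the blank is compound without DPPH. Trolox reference.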

The subject of a further experiment is Brain. Nature of the experiment: Antioxidant activity in rat brain assessed as inhibition of lipid peroxidation at 50 to 100 uM by TBARS assay. Format: functional, tissue-based. Conditions: dose 50-100 µM. In outline: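 Rat brain freshly homogenized in ice-cold saline and centrifuged; supernatant protein measured by Coomassie. Hydroxyl radical-driven lipid peroxidation read as MDA/TBARS with a commercial kit.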

Experiment [3] is described as follows: Inhibition of polyol pathway in STZ-induced Kunming mouse model of diabetes assessed as decrease in sorbitol level in kidney cortex at 80 mg/kg, po administered daily via gavage for 8 weeks and measured at 6 hrs post-final drug dose by fluorospectrophotometric analysis. Format: functional. Conditions: 1344 h.
Experiment [4] can be described thus: Inhibition of polyol pathway in STZ-induced Kunming mouse model of diabetes assessed as decrease in sorbitol level in kidney cortex at 80 mg/kg, po administered QD via gavage for 4 weeks and measured at 6 hrs post-final drug dose by fluorospectrophotometric analysis. It is filed as functional. Conditions: 672 h.
In experiment [5] the test system is Mus musculus. The experiment can be described thus: Antioxidant activity in STZ-induced diabetic Kunming mouse assessed as reduction in liver MDA level at 80 mg/kg, po administered QD via gavage for 4 weeks and measured at 6 hrs post-final drug dose relative to STZ-treated group. It is filed as functional. Conditions: 672 h.
Experiment [6] relates to Mus musculus. The experiment can be described thus: Antioxidant activity in STZ-induced diabetic Kunming mouse assessed as reduction in liver MDA level at 80 mg/kg, po administered daily via gavage for 8 weeks and measured at 6 hrs post-final drug dose relative to normal group. Format: functional. Conditions: 1344 h.
In experiment [7] the test system is Mus musculus. Nature of the experiment: Antioxidant activity in STZ-induced diabetic Kunming mouse assessed as rise in liver MDA level at 80 mg/kg, po administered QD via gavage for 4 weeks and measured at 6 hrs post-final drug dose relative to normal group. Format: functional.
Experiment [8] deals with Mus musculus. Nature of the experiment: Antioxidant activity in STZ-induced diabetic Kunming mouse assessed as increase in SOD level in kidney at 160 mg/kg, po administered daily via gavage for 8 weeks and measured at 6 hrs post-final drug dose. Format: functional.
Experiment [9] has as its system Mus musculus. Nature of the experiment: Antioxidant activity in STZ-induced diabetic Kunming mouse assessed as increase in GSH level in kidney at 160 mg/kg, po administered daily via gavage for 8 weeks and measured at 6 hrs post-final drug dose by microplate reader analysis. Format: functional.
Experiment [10] has as its system Mus musculus. The experiment can be described thus: Antioxidant activity in STZ-induced diabetic Kunming mouse assessed as increase in GSH level in kidney at 80 mg/kg, po administered QD via gavage for 4 weeks and measured at 6 hrs post-final drug dose by microplate reader analysis. It is filed as functional.
Experiment [11] relates to Mus musculus. The experiment can be described thus: Antidiabetic activity in STZ-induced Kunming mouse model of diabetes assessed as reduction in blood glucose level at 80 mg/kg, po administered daily via gavage for 8 weeks and measured at week 6. Conditions: 1008 h, time 6 weeks. It is filed as functional.
For experiment [12], the system named is Mus musculus. Nature of the experiment: Antidiabetic activity in STZ-induced Kunming mouse model of diabetes assessed as reduction in blood glucose level at 80 mg/kg, po administered daily via gavage for 8 weeks and measured at week 8. Format: functional. Conditions: 1344 h.
For experiment [13], the system named is Mus musculus. The experiment can be described thus: Reno-protective activity in STZ-induced Kunming mouse model of diabetes assessed as urinary total protein excretion at 160 mg/kg, po administered daily via gavage for 8 weeks and measured at week 4 relative to control. Format: functional. Conditions: time 4 weeks.
Experiment [14] deals with Mus musculus. Nature of the experiment: Reno-protective activity in STZ-induced Kunming mouse model of diabetes assessed as urinary total protein excretion at 80 mg/kg, po administered daily via gavage for 8 weeks and measured at week 6 relative to control. It is filed as functional. Conditions: time 6 weeks.
In experiment [15] the test system is Mus musculus. Nature of the experiment: Reno-protective activity in STZ-induced Kunming mouse model of diabetes assessed as urinary total protein excretion at 160 mg/kg, po administered daily via gavage for 8 weeks and measured at week 8 relative to control. Format: functional.
Experiment [16] relates to Mus musculus. Nature of the experiment: Reno-protective activity in STZ-induced Kunming mouse model of diabetes assessed as reduction in albumin to creatinine ratio at 160 mg/kg, po administered daily via gavage for 8 weeks. Format: functional. Conditions: 1344 h.
Experiment [17] has as its system Mus musculus. Nature of the experiment: Reno-protective activity in STZ-induced Kunming mouse model of diabetes assessed as reduction in albumin to creatinine ratio at 80 mg/kg, po administered QD via gavage for 4 weeks. It is filed as functional. Conditions: 672 h.
For experiment [18], the system named is Mus musculus. The experiment can be described thus: Reno-protective activity in STZ-induced Kunming mouse model of diabetes assessed as normal kidney structure at 80 mg/kg, po administered QD via gavage for 4 weeks by H and E staining based histological analysis. Format: functional, organism-based.
Experiment [19] relates to Mus musculus. Nature of the experiment: Reno-protective activity in STZ-induced Kunming mouse model of diabetes assessed as reduction in urinary total protein excretion at 80 mg/kg, po administered QD via gavage for 4 weeks and measured at week 2 to 4. It is filed as functional, organism-based. Conditions: time 2-4 weeks.

Activity calls are given as the source filed them. The rule behind the calls is not given here.

Turning to `COc1cc(/C=C/c2cccc3c2oc(=O)n3CC(=O)O)ccc1O`, in [1], the Ratio IC50 came to 15. For the same compound, the Activity in [2] is 22.7%; in the experiment on Mus musculus [7], 15%; in the experiment on Mus musculus [8], 38%; in the experiment with Mus musculus [9], 210%; in the experiment on Mus musculus [10], 150%; with Mus musculus [13] it was 93%. Moreover, the values for the Activity in the experiment on Mus musculus [14] and in the experiment on Mus musculus [15] were 50% and 58%, respectively. The result in the experiment with Brain, in the experiment on Mus musculus [18] and with Mus musculus [19] was Active. Further, the inhibition in vivo at 80 mg/kg in [3] was 19%; in experiment [4] it was 24%; in the experiment with Mus musculus [5], 54%; in the experiment with Mus musculus [6], 16%; with Mus musculus [11], 19%; in the experiment on Mus musculus [12] it was 9%. Moreover, the inhibition in vivo at 80 mg/kg in the experiment on Mus musculus [17] was 57%. Moreover, the inhibition in vivo at 160 mg/kg in the experiment with Mus musculus [16] stood at 79%.
